The source of these data is paper PMC2738596 (Biochimica et biophysica acta, 2008).

Series [1] addresses ryanodine-modified RyR2 (Canis lupus familiaris, UniProt A0A8I3MT21). The series is described as follows: Peptide/IpTxA action on ryanodine-modified RyR2 in planar lipid bilayers. In kind it is biochemical, dog.
The subject of series [2] is RyRs. The conditions noted are these: ryanodine locks channels open; ref [3], [45]; cited from earlier work.
Series [3] relates to RyR2 with IpTxA. The series can be described thus: Interaction of peptides with IpTxA-modified RyR2 in planar lipid bilayers. Type of series: biochemical, dog. Particulars: for apparent dissociation constant from RyR2 (1/dwell time): 500 µM KIFMK. In short, it runs like this: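 Dog cardiac RyR2 was recorded in planar bilayers with HEPES-Ca2+ trans and HEPES-Tris cis at pH 7.4, Ca2+/caffeine-activated, with cytosolic IpTxA at 50 nM and Vm +10 mV. Peptide was then added cis. Block events (dwell time, number, P_block = fraction of time at baseline) were scored frame-by-frame on 4-min records, separately during full openings and during IpTxA-induced substates. Means ± S.E.M.; paired t-test.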

Series [4] deals with T1, cardiac RyR2 (Canis lupus familiaris, UniProt A0A8I3MT21). The series is described as follows: Induction of subconductance states. In kind it is biochemical, dog. In short, it runs like this: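 Dog ventricular SR microsomes fused into PE/PS/PC (5:4:1) bilayers. Solutions: cis HEPES 250 mM/Tris 118 mM, trans HEPES 250 mM/Ca(OH)2 53 mM, pH 7.4. Cytosolic Ca2+ buffered with BAPTA/dibromo-BAPTA; Ca2+/caffeine-activated channel; peptide added cis. Four-minute records were filtered at 500 Hz (Vm ≥0) or 400 Hz (Vm <0). P_substate = substate time/total time, scored frame-by-frame (100 ms frames, events >3 ms) or from Gaussian-fitted all-points histograms. Paired t-test.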

Series [5] has as its target T1, cardiac RyR2. In kind it is biochemical, dog.
Series [6] has as its target RyR2 (ryanodol-modified) (Canis lupus familiaris, UniProt A0A8I3MT21). Type of series: biochemical, dog. The conditions noted are these: for probability of ryanodol-induced modification: n=5 paired (Fig. 6).
Series [7] has as its system SR microsomes. Particulars: ref [19], [26], [55]; cited from earlier work.
Where [8] appears, read: Shaker B 2 µM n=4, KIFMK 500 µM n=8.
[9] abbreviates: 500 µM KIFMK, frame by frame analysis.
Setting [10] is: IpTxA plus ryanodol, +10 mV, 40 min.
Setting [11] is: ryanodol, control before IpTxA (Fig. 7A, B).

“Also recorded” adds a separate entry of the source. Like-named read-outs stand apart in the source and are kept apart here. Ends that are not written are not given here.

RyR2 (ryanodol-modified), sequence (A0A8I3MT21 1-4967): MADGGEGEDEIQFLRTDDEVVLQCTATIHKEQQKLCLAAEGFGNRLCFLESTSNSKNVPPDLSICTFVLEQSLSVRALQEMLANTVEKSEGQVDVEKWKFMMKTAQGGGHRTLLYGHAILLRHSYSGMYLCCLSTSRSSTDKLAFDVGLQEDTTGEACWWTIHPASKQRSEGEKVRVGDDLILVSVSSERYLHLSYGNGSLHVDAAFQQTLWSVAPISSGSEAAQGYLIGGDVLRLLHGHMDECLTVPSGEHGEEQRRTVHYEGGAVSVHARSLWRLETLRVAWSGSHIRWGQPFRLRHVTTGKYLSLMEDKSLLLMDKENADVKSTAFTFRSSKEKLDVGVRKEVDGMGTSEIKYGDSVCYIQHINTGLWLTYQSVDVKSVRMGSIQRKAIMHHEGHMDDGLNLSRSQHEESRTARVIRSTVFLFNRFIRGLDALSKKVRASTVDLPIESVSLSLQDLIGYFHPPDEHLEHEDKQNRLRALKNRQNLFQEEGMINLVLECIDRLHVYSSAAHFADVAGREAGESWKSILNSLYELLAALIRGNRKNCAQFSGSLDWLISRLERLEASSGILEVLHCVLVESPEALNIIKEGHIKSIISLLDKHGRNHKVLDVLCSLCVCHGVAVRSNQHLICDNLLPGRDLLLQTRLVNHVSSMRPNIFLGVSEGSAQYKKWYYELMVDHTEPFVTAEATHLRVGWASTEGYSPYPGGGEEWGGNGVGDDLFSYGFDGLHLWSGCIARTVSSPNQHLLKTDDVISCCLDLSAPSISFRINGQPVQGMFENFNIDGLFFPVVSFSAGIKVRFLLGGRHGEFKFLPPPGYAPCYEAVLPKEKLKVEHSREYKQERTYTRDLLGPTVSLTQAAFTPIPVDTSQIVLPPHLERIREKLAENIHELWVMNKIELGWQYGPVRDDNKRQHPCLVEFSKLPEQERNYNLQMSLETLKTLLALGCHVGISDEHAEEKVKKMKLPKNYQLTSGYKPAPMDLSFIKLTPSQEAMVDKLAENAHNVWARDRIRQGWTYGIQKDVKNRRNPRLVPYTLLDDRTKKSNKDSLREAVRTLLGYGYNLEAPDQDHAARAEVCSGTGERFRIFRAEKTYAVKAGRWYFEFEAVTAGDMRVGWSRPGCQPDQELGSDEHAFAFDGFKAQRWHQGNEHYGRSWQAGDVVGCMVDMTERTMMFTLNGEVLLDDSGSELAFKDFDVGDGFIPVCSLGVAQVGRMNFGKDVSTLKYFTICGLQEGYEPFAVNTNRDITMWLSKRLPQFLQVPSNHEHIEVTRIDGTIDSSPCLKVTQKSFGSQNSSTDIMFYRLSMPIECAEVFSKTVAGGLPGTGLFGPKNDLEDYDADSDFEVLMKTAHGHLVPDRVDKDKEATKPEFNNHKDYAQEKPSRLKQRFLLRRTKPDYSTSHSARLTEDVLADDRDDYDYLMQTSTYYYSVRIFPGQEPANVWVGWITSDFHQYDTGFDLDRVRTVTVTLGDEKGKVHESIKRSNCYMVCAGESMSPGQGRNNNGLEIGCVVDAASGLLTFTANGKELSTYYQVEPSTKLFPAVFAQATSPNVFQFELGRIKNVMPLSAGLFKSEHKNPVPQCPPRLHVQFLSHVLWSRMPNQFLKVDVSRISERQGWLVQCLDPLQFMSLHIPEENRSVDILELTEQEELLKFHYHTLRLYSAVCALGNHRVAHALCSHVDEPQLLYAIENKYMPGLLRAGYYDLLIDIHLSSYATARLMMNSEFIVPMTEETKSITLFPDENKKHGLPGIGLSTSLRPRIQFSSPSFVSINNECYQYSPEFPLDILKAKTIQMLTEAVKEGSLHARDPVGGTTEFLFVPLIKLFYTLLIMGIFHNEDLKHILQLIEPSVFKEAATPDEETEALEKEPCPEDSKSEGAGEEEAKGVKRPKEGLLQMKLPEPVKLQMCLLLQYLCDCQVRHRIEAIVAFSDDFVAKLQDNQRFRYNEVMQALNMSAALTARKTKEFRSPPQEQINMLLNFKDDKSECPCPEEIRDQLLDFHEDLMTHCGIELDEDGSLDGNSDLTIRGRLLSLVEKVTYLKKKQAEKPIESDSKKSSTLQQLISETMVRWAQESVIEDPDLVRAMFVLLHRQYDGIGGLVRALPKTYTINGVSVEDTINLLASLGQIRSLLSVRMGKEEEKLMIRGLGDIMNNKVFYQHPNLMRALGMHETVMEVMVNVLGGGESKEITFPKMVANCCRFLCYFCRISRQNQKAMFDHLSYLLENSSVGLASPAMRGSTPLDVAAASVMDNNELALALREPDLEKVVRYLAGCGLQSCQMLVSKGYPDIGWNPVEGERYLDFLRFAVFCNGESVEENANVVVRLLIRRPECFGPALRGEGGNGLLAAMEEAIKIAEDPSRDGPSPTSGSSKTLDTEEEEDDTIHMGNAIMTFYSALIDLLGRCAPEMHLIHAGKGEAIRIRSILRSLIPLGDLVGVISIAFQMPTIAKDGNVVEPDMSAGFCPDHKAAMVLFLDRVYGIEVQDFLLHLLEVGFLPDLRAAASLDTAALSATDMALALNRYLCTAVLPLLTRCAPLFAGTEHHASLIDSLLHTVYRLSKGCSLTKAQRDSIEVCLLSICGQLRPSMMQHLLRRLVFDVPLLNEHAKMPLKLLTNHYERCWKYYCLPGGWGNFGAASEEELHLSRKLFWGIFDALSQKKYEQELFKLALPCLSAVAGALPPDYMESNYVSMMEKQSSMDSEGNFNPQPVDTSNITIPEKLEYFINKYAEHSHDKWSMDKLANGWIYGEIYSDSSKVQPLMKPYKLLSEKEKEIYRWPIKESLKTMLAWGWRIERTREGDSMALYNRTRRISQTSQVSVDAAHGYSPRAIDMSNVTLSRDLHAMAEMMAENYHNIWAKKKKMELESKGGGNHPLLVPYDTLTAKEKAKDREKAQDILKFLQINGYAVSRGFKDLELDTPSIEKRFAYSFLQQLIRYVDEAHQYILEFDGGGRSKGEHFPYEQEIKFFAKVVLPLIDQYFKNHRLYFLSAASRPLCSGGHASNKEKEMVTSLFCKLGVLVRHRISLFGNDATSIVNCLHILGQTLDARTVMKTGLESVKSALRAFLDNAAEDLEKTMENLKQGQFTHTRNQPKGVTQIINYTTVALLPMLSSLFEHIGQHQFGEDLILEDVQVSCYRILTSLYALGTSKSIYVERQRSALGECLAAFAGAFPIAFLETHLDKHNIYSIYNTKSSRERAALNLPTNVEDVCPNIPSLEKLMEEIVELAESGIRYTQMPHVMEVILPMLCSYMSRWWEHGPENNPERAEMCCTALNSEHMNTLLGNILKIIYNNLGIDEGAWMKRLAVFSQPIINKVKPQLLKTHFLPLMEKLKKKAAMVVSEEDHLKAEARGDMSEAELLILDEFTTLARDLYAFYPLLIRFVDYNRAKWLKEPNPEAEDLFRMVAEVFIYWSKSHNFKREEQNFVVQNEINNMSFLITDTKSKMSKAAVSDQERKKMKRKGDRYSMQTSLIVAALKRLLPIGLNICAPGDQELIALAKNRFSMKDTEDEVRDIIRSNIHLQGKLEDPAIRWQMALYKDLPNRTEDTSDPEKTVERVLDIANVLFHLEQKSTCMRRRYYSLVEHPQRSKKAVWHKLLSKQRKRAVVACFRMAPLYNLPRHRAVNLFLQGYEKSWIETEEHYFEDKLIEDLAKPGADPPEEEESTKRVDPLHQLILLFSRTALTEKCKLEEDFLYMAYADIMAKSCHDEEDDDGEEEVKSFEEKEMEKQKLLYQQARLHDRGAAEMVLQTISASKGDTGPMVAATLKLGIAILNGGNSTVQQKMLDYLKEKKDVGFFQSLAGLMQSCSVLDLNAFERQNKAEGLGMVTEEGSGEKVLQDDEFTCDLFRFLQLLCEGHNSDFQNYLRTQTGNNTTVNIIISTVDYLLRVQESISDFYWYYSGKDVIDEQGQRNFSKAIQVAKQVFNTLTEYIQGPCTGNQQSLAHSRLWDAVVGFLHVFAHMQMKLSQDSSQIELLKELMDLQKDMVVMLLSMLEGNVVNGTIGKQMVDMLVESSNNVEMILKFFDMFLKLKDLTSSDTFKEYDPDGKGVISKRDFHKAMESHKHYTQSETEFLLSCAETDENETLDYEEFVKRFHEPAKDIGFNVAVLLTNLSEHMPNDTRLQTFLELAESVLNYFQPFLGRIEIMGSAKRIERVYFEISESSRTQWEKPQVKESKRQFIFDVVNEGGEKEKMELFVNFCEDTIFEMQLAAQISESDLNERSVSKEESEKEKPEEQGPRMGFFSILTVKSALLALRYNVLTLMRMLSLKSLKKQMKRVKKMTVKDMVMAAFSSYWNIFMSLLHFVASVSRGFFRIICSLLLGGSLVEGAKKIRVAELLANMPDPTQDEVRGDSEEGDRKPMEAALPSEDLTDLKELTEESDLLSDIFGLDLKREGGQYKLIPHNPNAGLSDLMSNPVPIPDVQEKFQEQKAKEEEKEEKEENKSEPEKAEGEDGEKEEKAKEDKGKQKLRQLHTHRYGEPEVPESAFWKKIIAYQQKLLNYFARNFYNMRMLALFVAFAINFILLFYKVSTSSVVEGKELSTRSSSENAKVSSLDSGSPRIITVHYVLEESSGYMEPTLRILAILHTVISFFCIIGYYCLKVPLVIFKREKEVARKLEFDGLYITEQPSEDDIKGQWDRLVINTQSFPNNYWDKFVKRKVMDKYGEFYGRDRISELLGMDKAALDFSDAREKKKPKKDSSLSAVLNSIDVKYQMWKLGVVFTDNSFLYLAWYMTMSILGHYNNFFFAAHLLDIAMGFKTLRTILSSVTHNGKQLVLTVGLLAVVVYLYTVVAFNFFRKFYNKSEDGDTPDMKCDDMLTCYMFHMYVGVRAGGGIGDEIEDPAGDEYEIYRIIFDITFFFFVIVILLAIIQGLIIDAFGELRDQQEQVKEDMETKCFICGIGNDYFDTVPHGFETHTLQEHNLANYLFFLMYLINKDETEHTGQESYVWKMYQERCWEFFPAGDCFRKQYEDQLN
ryanodine-modified RyR2, sequence (A0A8I3MT21 1-4967): as above
T1 sequence (A0A8I3MT21 1-4967): as above

With ryanodine, the “effect of ryanodine on channel gating” value in series [1] (2 µM ryanodine) was “channels are locked open; closures are brief and extremely rare”. In addition, in series [2], the “slope conductance of modified state, of full openings” value is reported as ~ 40%.

As to `CC[C@H](C)[C@H](NC(=O)[C@H](CCCCN)NC(C)=O)C(=O)N[C@@H](Cc1ccccc1)C(=O)N[C@@H](CCSC)C(=O)N[C@@H](CCCCN)C(N)=O` [KIFMK, acetyl-KIFMK-amide], in series [3] (50 nM IpTxA, +10 mV, Peptide A 20 µM, Shaker B 40 µM, KIFMK 500 µM), the “action during IpTxA-induced substates versus full openings” value is on record as “able to block the IpTxA-modified channel; also recorded: the probability of blocking the channels was significantly lower during IpTxA-induced substates than during full openings”. Besides, in series [3] (during IpTxA substates, 50 nM IpTxA, +10 mV), the “apparent dissociation constant from RyR2 (1/dwell time)” value came out at 3.1 s⁻¹. Further, in series [3] (during full openings, 50 nM IpTxA, +10 mV), the “apparent dissociation constant from RyR2 (1/dwell time)” value stood at 166 s⁻¹. The “action during IpTxA-ryanodine sub-substates” value in series [3] (ryanodine-modified RyR2 with IpTxA, results not shown) is “only induced some block events”. The “predominant substate level, of the ryanodine-modified conductance” value in series [1] (KIFMK 500 µM) is reported as ~ 52%. In series [1] (KIFMK 500 µM, ryanodine-modified, n=6), this molecule returned a block dwell time of 29.9 ± 10.5 ms. Also, in series [1] (KIFMK 500 µM, n=6), the “increase of block dwell time with ryanodine” value was 316 ± 62%. Besides, in series [1] (setting [8]), the “substate amplitude level 1, of full openings of ryanodine-modified channel” value is recorded as 31 ± 1%; the “substate amplitude level 2, of full openings of ryanodine-modified channel” value worked out at 51 ± 1%; the “substate amplitude level 3, of full openings of ryanodine-modified channel” value is 75 ± 1%. Moreover, in series [1] (in the presence of ryanodine), the “decrease of probability of block on changing 0 mV to +20 mV” value turned out to be 83% and the “decrease of probability of substates on changing 0 mV to +20 mV” value is on record as 61%. Further, the “increase in frequency of substates” value in series [4] (500 µM KIFMK vs before addition, n=5 paired observations) amounted to 37 ± 9 times. Also, in series [4] (setting [9]), the “substate level 1, of full conductance” value was ~ 27.3 ± 0.3%; the “substate level 2, of full conductance” value is on record as roughly 48.6 ± 0.7%; the “substate level 3, of full conductance” value is roughly 72.3 ± 0.5%. Also, in series [4] (500 µM KIFMK, n=5 paired observations, control 0.9 ± 0.3), the frequency of substates came to 22.1 ± 4.4 events/min. In series [4] (KIFMK, n=8), the “substate amplitude level 1, in the absence of ryanodine” value is recorded as 27 ± 1% and the “substate amplitude level 3, in the absence of ryanodine” value was determined as 74 ± 2%. In addition, in series [4] (discussion summary), the “substate level, ~30% of full RyR2 conductance” value is listed as ~ 30%; the “substate level, ~50% of full RyR2 conductance” value is roughly 50%; the “substate level, ~70% of full RyR2 conductance” value was roughly 70%. For the same molecule, the “duration of block events” value in series [5] (0 mV) is “intermediate duration”. Further, in series [5] (0 mV, Peptide A n=4, KIFMK n=6, mean ± SEM), the “mean duration of block events” value is 5.3 ± 0.3 ms. The “d (fraction of the membrane potential acting at the site)” value in series [5] (Woodhull fit, z = 6 Peptide A, 7 Shaker B, 2 KIFMK) is 1.2 ± 0.3.

Turning to `CC(C)[C@@]1(O)[C@@H](O)[C@@]2(O)[C@@]3(C)C[C@]4(O)O[C@@]5([C@H](O)[C@@H](C)CC[C@]35O)[C@@]2(O)[C@]14C` [ryanodol], the “probability of R (ryanodol alone) after IpTxA” value in series [6] (50 nM IpTxA) is recorded as “decreased dramatically”. For the same molecule, the “probability of ryanodol-induced modification” value in series [6] (20 µM ryanodol, 0 mV, before Peptide A) was determined as 0.58 ± 0.04. Further, the “probability of ryanodol-induced modification” value in series [6] (20 µM ryanodol, 0 mV, with 5 µM Peptide A) turned out to be 0.76 ± 0.05. For the same molecule, the “action on ryanodol-modified RyR2 or on ryanodol binding” value in series [6] (20 µM ryanodol, 5 µM Peptide A, 0 mV) was “increased dwell times for ryanodol-modified states”. In addition, in series [6] (setting [10]), the “number of R substate events” value is reported as 98 events, the “number of transitions R→Open” value is given as 5 times and the “number of transitions i→R+i” value was 6 times. Also, the “decrease of probability of ryanodol modification from 0 to +20 mV” value in series [6] (n=6) is on record as 52 ± 11%. Moreover, the “relative rate of transition i→R+i” value in series [6] (ryanodol binding to IpTxA-modified channel, +10 mV) turned out to be 14.6. Further, the “relative rate of transition Open→R” value in series [6] (ryanodol binding to open channel, +10 mV) is on record as 130. Besides, the “relative rate of transition R+i→i” value in series [6] (ryanodol dissociation with IpTxA bound, +10 mV) is given as 144. Moreover, the “preferred sequence of binding Open→R→R+i, share of cases” value in series [6] (ryanodol first, then IpTxA, +10 mV) came out at 93%. In addition, in series [6] (setting [11]), the “probability of full opening” value was ~ 80% and the “probability of ryanodol state” value is listed as ~ 20%. Besides, the “total probability of ryanodol binding (R and R+i), increased” value in series [6] (with 50 nM IpTxA, all voltages tested but +30 mV) is ~ 40%.

With `Cn1c(=O)c2c(ncn2C)n(C)c1=O` [caffeine], in series [5] (most channels, Ca2+ 10 µM + caffeine 5 mM, before peptides), the “Po with Ca2+ and caffeine” value is listed as greater than 0.9.

Regarding TSAQKAKAEERKRRKMSRGL [Peptide A], the “[3H] ryanodine binding to SR microsomes” value in series [7] is “enhances [^3H] ryanodine binding to SR microsomes”.
